ChEMBL document CHEMBL1123493, “Synthesis and antiviral activity of the carbocyclic analogues of 5-ethyl-2'-deoxyuridine and of 5-ethynyl-2'-deoxyuridine” (1986)
Converted amounts (≈) assume the structure as drawn. “And” between values parts separate entries of the source, which are not always exact repeats. Equal values may be shown once.

Key:
Oryctolagus cuniculus [1] = species on record: Oryctolagus cuniculus; assay: Compound was tested for the inhibition of the replication of herpes simplex virus in vero cells of HSV-2 strain MS in rabbit kidney cells; assay type: functional
Oryctolagus cuniculus [2] = species on record: Oryctolagus cuniculus; assay: Compound was evaluated for antiviral activity against HSV-2 strain MS in rabbit kidney cells; assay type: functional
Oryctolagus cuniculus [3] = species on record: Oryctolagus cuniculus; assay: Compound was evaluated for antiviral activity against Herpes Simplex Virus (HSV-1 strain 377) in rabbit kidney cells; assay type: functional
Oryctolagus cuniculus [4] = species on record: Oryctolagus cuniculus; assay: Compound was tested for the inhibition of the replication of herpes simplex virus (HSV-I strain 377) in rabbit kidney cells; assay type: functional
Vero [5] = assay: Compound was evaluated for antiviral activity against Herpes Simplex Virus (HSV-2 strain MS) in vero cells in exp. no. 3; assay type: functional, Chlorocebus sabaeus
Summary of the method: (§1)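 Inhibition of virus-induced cytopathogenic effect was measured in Vero cells infected with TK⁺ HSV-1 strain 377 or TK⁺ HSV-2 strain MS, using a modified Ehrlich method. Activity is given as a virus rating, which weights both the degree of CPE inhibition and the cytotoxicity of the compound. Potency is given as the minimum inhibitory concentration (MIC₅₀).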

Vero [6] = assay: Compound was evaluated for antiviral activity against Herpes Simplex Virus (HSV-1 strain 377) in vero cells in exp. no. 3; assay type: functional, Chlorocebus sabaeus; summary of the method: as §1
Vero [7] = assay: Compound was tested for the inhibition of the replication of herpes simplex virus (HSV-I strain 377) in vero cells in exp. no. 3; assay type: functional; conditions: Chlorocebus sabaeus; summary of the method: as §1
Vero [8] = assay: Compound was evaluated for antiviral activity against Herpes Simplex virus (HSV-1 strain 377) in exp. no. 2; assay type: functional, Chlorocebus sabaeus
Vero [9] = assay: Compound was evaluated for antiviral activity against Herpes Simplex virus (HSV-2 strain MS) in exp. no. 1; assay type: functional, Chlorocebus sabaeus
Vero [10] = assay: Compound was evaluated for antiviral activity against Herpes Simplex virus (HSV-2 strain MS) in exp. no. 2; assay type: functional, Chlorocebus sabaeus
Vero [11] = assay: Compound was tested for the inhibition of the replication of herpes simplex virus (HSV-I strain 377) in vero cells of in exp. no. 1; assay type: functional; conditions: Chlorocebus sabaeus; summary of the method: as §1
Vero [12] = assay: Compound was tested for the inhibition of the replication of herpes simplex virus (HSV-I strain 377) in vero cells of in exp. no. 2; assay type: functional; conditions: Chlorocebus sabaeus; summary of the method: as §1
Vero [13] = assay: Compound was evaluated for antiviral activity against Herpes Simplex Virus (HSV-1 strain 377) in vero cells in exp. no. 1; assay type: functional, Chlorocebus sabaeus; summary of the method: as §1
Vero [14] = assay: Compound was tested for the inhibition of the replication of herpes simplex virus (HSV-2 strain MS) in vero cells in exp. no.1; assay type: functional; conditions: Chlorocebus sabaeus; summary of the method: as §1
Vero [15] = assay: Compound was tested for the inhibition of the replication of herpes simplex virus (HSV-2 strain MS) in vero cells in exp. no.2; assay type: functional; conditions: Chlorocebus sabaeus; summary of the method: as §1
Vero [16] = assay: Compound was tested for the inhibition of the replication of herpes simplex virus (HSV-I strain 377) in vero cells in exp. no. 1; assay type: functional; conditions: Chlorocebus sabaeus; summary of the method: as §1
Vero [17] = assay: Compound was evaluated for antiviral activity against Herpes Simplex Virus (HSV-1 strain 377) in vero cells in exp. no.1; assay type: functional, Chlorocebus sabaeus; summary of the method: as §1
Vero [18] = assay: Compound was evaluated for antiviral activity against Herpes Simplex Virus (HSV-2 strain MS) in vero cells in exp. no.2; assay type: functional, Chlorocebus sabaeus; summary of the method: as §1
Vero [19] = assay: Compound was tested for the inhibition of the replication of herpes simplex virus (HSV-I strain 377) in vero cells in exp. no.1; assay type: functional; conditions: Chlorocebus sabaeus; summary of the method: as §1
Vero [20] = assay: Compound was evaluated for antiviral activity against Herpes Simplex Virus (HSV-2 strain MS) in vero cells in exp. No. 2; assay type: functional, Chlorocebus sabaeus; summary of the method: as §1
Vero [21] = assay: Compound was evaluated for antiviral activity against Herpes Simplex Virus (HSV-1 strain 377) in vero cells in exp. No. 2; assay type: functional, Chlorocebus sabaeus; summary of the method: as §1
Vero [22] = assay: (§2) Compound was tested for the inhibition of the replication of herpes simplex virus (HSV-2 strain MS) in vero cells in exp. No. 2; assay type: functional; conditions: Chlorocebus sabaeus; summary of the method: as §1
Vero [23] = assay: Compound was tested for the inhibition of the replication of herpes simplex virus (HSV-I strain 377) in vero cells in exp. No. 2; assay type: functional; conditions: Chlorocebus sabaeus; summary of the method: as §1
Vero [24] = assay: as §2; assay type: functional; conditions: Chlorocebus sabaeus; summary of the method: as §1; remark: listed apart in the source
Vero [25] = assay: Compound was evaluated for antiviral activity against Herpes Simplex Virus (HSV-2 strain MS) in vero cells in exp. No. 1; assay type: functional, Chlorocebus sabaeus; summary of the method: as §1
Vero [26] = assay: Compound was evaluated for antiviral activity against Herpes Simplex Virus (HSV-2 strain MS) in vero cells in exp. No. 3; assay type: functional, Chlorocebus sabaeus; summary of the method: as §1
Vero [27] = assay: Compound was tested for the inhibition of the replication of herpes simplex virus (HSV-I strain 377) in vero cells of in exp. No. 1; assay type: functional; conditions: Chlorocebus sabaeus; summary of the method: as §1
Vero [28] = assay: Compound was evaluated for antiviral activity against Herpes Simplex Virus (HSV-1 strain 377) in vero cells in exp. No. 1; assay type: functional, Chlorocebus sabaeus; summary of the method: as §1
Vero [29] = assay: Compound was tested for the inhibition of the replication of herpes simplex virus (HSV-2 strain MS) in vero cells in exp. No. 1; assay type: functional; conditions: Chlorocebus sabaeus; summary of the method: as §1
Vero [30] = assay: Compound was tested for the inhibition of the replication of herpes simplex virus (HSV-2 strain MS) in vero cells in exp. No. 3; assay type: functional; conditions: Chlorocebus sabaeus; summary of the method: as §1
Vero [31] = assay: Compound was tested for the inhibition of the replication of herpes simplex virus (HSV-I strain 377) in vero cells in exp. No. 1; assay type: functional; conditions: Chlorocebus sabaeus; summary of the method: as §1
Vero [32] = assay: Compound was tested for the inhibition of the replication of herpes simplex virus (HSV-I strain 377) in vero cells in exp. No. 3; assay type: functional; conditions: Chlorocebus sabaeus; summary of the method: as §1
Vero [33] = assay: Compound was evaluated for antiviral activity against Herpes Simplex Virus (HSV-1 strain 377) in vero cells in exp. No. 3; assay type: functional, Chlorocebus sabaeus; summary of the method: as §1

Cc1cn([C@@H]2C[C@H](CO)[C@@H](O)C2)c(=O)[nH]c1=O
MIC50 (Oryctolagus cuniculus [1]): 7 µg/mL (≈ 29.1 µM) | VR (Oryctolagus cuniculus [2]): 3.2 | VR (Oryctolagus cuniculus [3]): 5.4 | MIC50 (Oryctolagus cuniculus [4]): 0.8 µg/mL (≈ 3.33 µM)

C[Si](C)(C)CCc1cn([C@H]2C[C@H](O)[C@@H](CO)O2)c(=O)[nH]c1=O
VR (Vero [5]): 0.1 | VR (Vero [6]): 0.5 | MIC50 (Vero [7]): 320 µg/mL and 980 µM

CC(=O)OC[C@H]1O[C@@H](n2cc(C#C[Si](C)(C)C)c(=O)[nH]c2=O)C[C@@H]1OC(C)=O
VR (Vero [5]): 0 | VR (Vero [6]): 0

CCc1cn(C2CC(O)C(CO)C2)c(=O)[nH]c1=O (stereo not given)
VR (Vero [8]): 2.1 | VR (Vero [9]): 1.1 | VR (Vero [10]): 1.1 | MIC50 (Vero [11]): 45 µg/mL (≈ 177 µM) | MIC50 (Vero [12]): 70 µg/mL and 270 µM | VR (Vero [13]): 2.4 | MIC50 (Vero [14]): 230 µg/mL and 890 µM | MIC50 (Vero [15]): 180 µg/mL and 700 µM | MIC50 (Vero [16]): 170 µM (≈ 43.2 µg/mL)

C#Cc1cn(C2CC(O)C(CO)C2)c(=O)[nH]c1=O (stereo not given)
VR (Vero [17]): 0.9 | VR (Vero [18]): 1.1 | MIC50 (Vero [15]): 210 µg/mL and 830 µM | MIC50 (Vero [19]): 250 µg/mL and 990 µM

CCc1cn([C@H]2C[C@H](O)[C@@H](CO)O2)c(=O)[nH]c1=O [EDOXUDINE]
VR (Vero [20]): 2.2 | VR (Vero [21]): 2.3 | MIC50 (Vero [22]): 37 µg/mL (≈ 144 µM) | MIC50 (Vero [23]): 20 µg/mL and 80 µM | MIC50 (Vero [24]): 140 µM (≈ 35.9 µg/mL)

Nc1ncnc2c1ncn2[C@@H]1O[C@H](CO)[C@@H](O)[C@@H]1O [VIDARABINE]
VR (Vero [25]): 1.7 | VR (Vero [20]): 1.3 | VR (Vero [26]): 1.2 | MIC50 (Vero [27]): 18 µg/mL (≈ 67.4 µM) | VR (Vero [28]): 2.1 | VR (Vero [21]): 2 | MIC50 (Vero [29]): 22 µg/mL and 80 µM | MIC50 (Vero [22]): 45 µg/mL and 170 µM | MIC50 (Vero [30]): 24 µg/mL and 90 µM | MIC50 (Vero [31]): 70 µM (≈ 18.7 µg/mL) | MIC50 (Vero [23]): 15 µg/mL and 60 µM | MIC50 (Vero [32]): 5 µg/mL and 20 µM | VR (Vero [33]): 2.4
